{"data": "Assay results of several laboratories", "CHEK2": "Serine/threonine-protein kinase Chk2 (CHEK2, Homo sapiens, UniProt O96017)", "CHEK2 I157T": "Serine/threonine-protein kinase Chk2 (CHEK2, Homo sapiens, UniProt O96017, I157T)", "note": "Compare with care: the assays were run in different laboratories."}
{"Structure (SMILES)": "CCCOc1ccc([C@H]2[C@H](C(=O)O)[C@@H](c3ccc4c(c3)OCO4)CN2CC(=O)Nc2c(CC)cccc2CC)cc1", "target": "CHEK2", "observed": "cell-free assay", "method": "competition with immobilised ligand", "concentration": "1 µM", "quantity": "remaining binding", "result": "88%"}
{"Structure (SMILES)": "Cc1ccc(NC(=O)c2ccc(CN3CCN(C)CC3)cc2)cc1Nc1nc(-c2cccnc2)cs1", "target": "CHEK2", "observed": "cell-free assay", "concentration": "0.5 µM", "quantity": "remaining signal", "result": "101%"}
{"Structure (SMILES)": "Cc1noc([C@H]2C[C@@H](c3ccc(C(F)(F)F)cc3)CN(C(=O)N3CCS(=O)(=O)C3)C2)n1", "target": "CHEK2", "observed": "cell-free assay", "method": "competition with immobilised ligand", "concentration": "1 µM", "quantity": "remaining binding", "result": "100%"}
{"Structure (SMILES)": "Cn1c2c(Cl)c(Cl)ccc2c2cc[nH]c(=O)c21", "target": "CHEK2", "observed": "thermal stability", "method": "DSF", "concentration": "10 µM", "quantity": "ΔTm", "result": "0.2 °C"}
{"Structure (SMILES)": "CCCOc1ccc(OC)c(F)c1C(=O)c1ccc(C(=O)N[C@@H]2CNC[C@H]2NC(=O)c2ccc3[nH]ncc3c2)cc1", "target": "CHEK2 I157T", "observed": "enzyme activity", "action": "inhibitor", "concentration": "10 µM", "quantity": "remaining activity", "result": "16%"}
{"Structure (SMILES)": "CN(C)C1CCN(CC#Cc2nn(C3CCCC3)c3nc(NCc4ccccc4)ncc23)C1 (stereo not drawn)", "target": "CHEK2", "observed": "enzyme activity", "action": "inhibitor", "method": "FRET", "concentration": "0.1 µM", "quantity": "inhibition", "result": "6%"}
{"Structure (SMILES)": "Cc1ccc(C(=O)NCc2ccsc2)cc1C#Cc1cn(C(C)C)c2ncnc(N)c12", "target": "CHEK2", "observed": "enzyme activity", "action": "inhibitor", "concentration": "1 µM", "quantity": "activity vs control", "result": "109%"}
{"Structure (SMILES)": "Cn1c2c(c3ccc(Cl)c(Cl)c31)C(C#N)C(C)(C)NC2=O (stereo not drawn)", "target": "CHEK2", "observed": "thermal stability", "method": "DSF", "concentration": "10 µM", "quantity": "ΔTm", "result": "0.2 °C"}
{"Structure (SMILES)": "COc1cc(/C=C/C(=O)CC(=O)/C=C/c2ccc(O)c(OC)c2)ccc1O", "target": "CHEK2", "observed": "enzyme activity", "action": "inhibitor", "concentration": "1 µM", "quantity": "activity vs control", "result": "68%"}
{"Structure (SMILES)": "O=C(N1CCS(=O)(=O)CC1)N1C[C@H](c2ccc(OC(F)(F)F)cc2)C[C@H](c2nc(C3CC3)no2)C1", "target": "CHEK2", "observed": "cell-free assay", "method": "competition with immobilised ligand", "concentration": "1 µM", "quantity": "remaining binding", "result": "100%"}
{"Structure (SMILES)": "Cn1c2c(c3ccc(Cl)c(Cl)c31)C(C#N)C1(CCNCC1)NC2=O (racemic)", "target": "CHEK2", "observed": "thermal stability", "method": "DSF", "concentration": "10 µM", "quantity": "ΔTm", "result": "0.2 °C"}
{"Structure (SMILES)": "Oc1cccc(-c2nc(N3CCOCC3)c3oc4ncccc4c3n2)c1", "target": "CHEK2", "observed": "cell-free assay", "concentration": "0.5 µM", "quantity": "remaining signal", "result": "90.4%"}
{"Structure (SMILES)": "Cc1ccc(Nc2nccc(N(C)c3ccc4c(C)n(C)nc4c3)n2)cc1S(N)(=O)=O", "target": "CHEK2", "observed": "enzyme activity", "action": "inhibitor", "concentration": "0.3 µM", "quantity": "inhibition", "result": "-13%"}
{"Structure (SMILES)": "CC(=O)N1CCC(c2ccc(C(=O)NC3=NCCN3)cc2C(F)(F)F)CC1", "target": "CHEK2", "observed": "cell-free assay", "method": "competition with immobilised ligand", "concentration": "1 µM", "quantity": "remaining binding", "result": "100%"}
{"Structure (SMILES)": "Nc1ncnc2occ(-c3ccc(NC(=O)Nc4cc(C(F)(F)F)ccc4F)cc3)c12", "target": "CHEK2", "observed": "cell-free assay", "action": "inhibitor", "concentration": "20 µM", "quantity": "remaining signal", "result": "13%"}
{"Structure (SMILES)": "CNC(=O)c1cc(Oc2ccc(NC(=O)Nc3ccc(Cl)c(C(F)(F)F)c3)cc2)ccn1", "target": "CHEK2 I157T", "observed": "enzyme activity", "action": "inhibitor", "concentration": "0.3 µM", "quantity": "inhibition", "result": "-9%"}
{"Structure (SMILES)": "N#CCCc1ccc2c(c1)-c1[nH]c3ccc([N+](=O)[O-])cc3c1CC(=O)N2", "target": "CHEK2", "observed": "cell-free assay", "concentration": "0.5 µM", "quantity": "remaining signal", "result": "12.6%"}
{"Structure (SMILES)": "C[C@H](c1ccc(F)cc1)N(Cc1cccc(C(=O)O)c1)C(=O)c1cnc2ccccc2c1", "target": "CHEK2", "observed": "cell-free assay", "method": "competition with immobilised ligand", "concentration": "1 µM", "quantity": "remaining binding", "result": "91%"}
{"Structure (SMILES)": "CN1CCC2(CC1)NC(=O)c1c(c3ccc(Cl)c(Cl)c3n1C)C2C#N (racemic)", "target": "CHEK2", "observed": "thermal stability", "method": "DSF", "concentration": "10 µM", "quantity": "ΔTm", "result": "-0.3 °C"}
{"Structure (SMILES)": "O=C(Nc1cccnn1)N1CC(C/C=C/c2cncc(Oc3ccc(C(F)(F)F)cn3)n2)C1", "target": "CHEK2", "observed": "cell-free assay", "method": "competition with immobilised ligand", "concentration": "1 µM", "quantity": "remaining binding", "result": "100%"}
{"Structure (SMILES)": "Cn1c2c(c3ccccc31)C(C#N)C(C)(C)NC2=O (stereo not drawn)", "target": "CHEK2", "observed": "thermal stability", "method": "DSF", "concentration": "10 µM", "quantity": "ΔTm", "result": "0.8 °C"}
{"Structure (SMILES)": "CC(C)CC(=O)N1CCc2nc(-c3ccc(Br)cc3)nc(N(C)Cc3ccccc3)c2C1", "target": "CHEK2", "observed": "cell-free assay", "method": "competition with immobilised ligand", "concentration": "0.1 µM", "quantity": "remaining binding", "result": "100%"}
{"Structure (SMILES)": "N#CC1c2c([nH]c3c(Cl)c(Cl)ccc23)C(=O)NC12CCCCC2 (racemic)", "target": "CHEK2", "observed": "thermal stability", "method": "DSF", "concentration": "10 µM", "quantity": "ΔTm", "result": "0.1 °C"}
{"Structure (SMILES)": "C[S+]([O-])c1ccc(-c2nc(-c3ccncc3)c(-c3ccc(F)cc3)[nH]2)cc1 (stereo not drawn)", "target": "CHEK2", "observed": "cell-free assay", "concentration": "0.5 µM", "quantity": "remaining signal", "result": "99.6%"}
{"Structure (SMILES)": "CCOCCn1cc(C(=O)Nc2ccc(-n3nc(-c4cccnc4)cc3C(F)(F)F)cn2)ccc1=O", "target": "CHEK2", "observed": "cell-free assay", "method": "competition with immobilised ligand", "concentration": "1 µM", "quantity": "remaining binding", "result": "0%"}
{"Structure (SMILES)": "O=C1NC(=O)c2cc(Nc3ccc(F)cc3)c(Nc3ccc(F)cc3)cc21", "target": "CHEK2", "observed": "cell-free assay", "concentration": "0.5 µM", "quantity": "remaining signal", "result": "94.3%"}
{"Structure (SMILES)": "Cc1cc(NC(=O)c2cccc3cc(-c4cccc5[nH]nc(N)c45)ccc23)ccc1F", "target": "Serine/threonine-protein kinase Chk2 (CHEK2, Homo sapiens, UniProt O96017, R145W)", "observed": "enzyme activity", "action": "inhibitor", "concentration": "0.1 µM", "quantity": "activity vs control", "result": "99%"}
